# Scp1 inh – Scp-1 phosphatase inhibitors, primary screen, biochemical, colorimetric, uHTS; actives 0.88% (n = 340,000); Recombinant Scp1, phosphopeptide, malachite green phosphate absorbance; inhibition, % at 20 µM; AID 493091, 2011; Carboxy-terminal domain RNA polymerase II polypeptide A small phosphatase 1 (Homo …;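 active means inhibition above about 50% at 20 µM, limit read from the data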;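 further: plate controls were DMSO wells with enzyme for no effect and wells lacking enzyme for full effect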
# Target sequence (Q9GZU7 76-261 limits assumed): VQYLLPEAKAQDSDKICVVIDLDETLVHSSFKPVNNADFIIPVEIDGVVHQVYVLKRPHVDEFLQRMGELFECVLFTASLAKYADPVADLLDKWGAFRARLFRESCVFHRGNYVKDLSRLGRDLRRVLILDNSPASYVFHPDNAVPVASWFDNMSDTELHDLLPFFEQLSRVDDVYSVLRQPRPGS
#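 Test system: SCP-1 phosphatase catalytic domain, residues 76-261 | Compound dosing: One concentration, 20 µM, with 1.0% DMSO | Schedule: 45 min room-temperature reaction, 5 min colour, 30 min stabiliser | Detection: Absorbance at 630 nm | Read-out basis: % inhibition of SCP-1 phosphate liberation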
# STEP block – STEP phosphatase inhibitors, primary screen, biochemical, fluorescence intensity, uHTS | Tyrosine-protein phosphatase non-receptor type 5 (Homo sapiens), P54829 | recombinant STEP, OMFP fluorogenic substrate | inhibition, % at 20 µM | actives 0.25% (n = 360,000);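 active means inhibition at 20 µM, scaled per plate between control wells, above about 37%, limit read from the data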;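 further: 0% = DMSO with enzyme and substrate and 100% = substrate only without enzyme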
#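 material = STEP tyrosine phosphatase | reagent = fluorogenic phosphatase substrate OMFP at 25 µM final | doses = single compound dose of 20 µM, 1% DMSO final | schedule = 20 min reaction, room temperature, in the dark | measured by = fluorescence, 480/540 nm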
# LMPTP inh – LMPTP phosphatase inhibitors, primary screen, biochemical, fluorescence intensity, uHTS | Low molecular weight phosphotyrosine protein phosphatase (Homo sapiens), P24666 | recombinant LMPTP-A, OMFP fluorogenic substrate | inhibition, % at 20 µM | actives 0.22% (n = 360,000) | AID 651560, 2012;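 active means compounds that cut the enzyme signal by at least half of the control window in the single-dose screen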;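 further: plate controls were DMSO wells with enzyme plus substrate for no effect and substrate without enzyme for full effect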
# Target sequence (P24666 whole entry, looked up): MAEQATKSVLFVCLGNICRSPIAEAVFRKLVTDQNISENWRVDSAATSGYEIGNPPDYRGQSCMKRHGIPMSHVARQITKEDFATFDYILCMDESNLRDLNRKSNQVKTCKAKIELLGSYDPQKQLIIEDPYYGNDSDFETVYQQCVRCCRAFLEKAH
#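 Test system: LMPTP-A phosphatase enzyme; input: 0.625 nM LMPTP-A final; reagent: OMFP substrate, 400 µM final; compound dosing: 20 µM single dose, 3% DMSO; incubation: 50 min dark incubation at room temperature; measured by: endpoint fluorescence intensity from OMFP dephosphorylation; measure: % inhibition relative to no-enzyme and uninhibited control wells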
# SUMO1 PPI mod – modulators of SUMO1 protein-protein interactions, primary screen, biochemical, uHTS; SUMO1 binding to a labelled peptide, TR-FRET, 1 h; Small ubiquitin-related modifier 1 (Homo sapiens), P63165; actives 0.33% (n = 360,000); AID 602429, 2012; inhibition, % at 20 µM; in the data active means inhibition above about 37%
# Target sequence (P63165 whole entry, looked up): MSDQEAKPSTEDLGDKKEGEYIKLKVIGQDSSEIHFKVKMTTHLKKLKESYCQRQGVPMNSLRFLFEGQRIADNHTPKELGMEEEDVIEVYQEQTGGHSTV
# Casp6 inh – human caspase-6 inhibitors, primary screen, biochemical, VEID-R110 fluorescence, single point, set 2 | purified caspase-6, Z-VEID-R110 cleavage fluorescence | P55212 | actives 0.53% (n = 350,000) | inhibition, % at 12.5 µM;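 active means mean inhibition across replicates at least about 35%, with every replicate also reaching that limit, limit read from the data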;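 further: 0% = median of neutral control wells and 100% = no fluorescence left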
# DNMT1 inh – human DNMT1 methyltransferase inhibitors, primary screen, biochemical, molecular beacon, fluorescence, HinP1I cleavage, uHTS. inhibition (reported as % activation of signal), % at 10 µM. DNA (cytosine-5)-methyltransferase 1 (Homo sapiens), P26358. actives 0.83% (n = 360,000). AID 588458, 2011; in the data active means inhibition above about 50%
# DNMT1 inh conf – DNMT1 methyltransferase inhibitor retest, confirmation, biochemical, molecular beacon, fluorescence, single concentration. shares compounds with DNMT1 inh. DNMT1 molecular beacon HinP1I cleavage. inhibition, % at 10 µM. actives 8% (n = 2,300). AID 602385, 2012;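 active means average inhibition of at least 30% in the single-concentration confirmation test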
# Beacon interf – shows spectral interference in the DNMT1 beacon assay; shares compounds with DNMT1 inh; actives 1% (n = 2,300); activation (fluorescence interference), % at 10 µM; DNMT1 molecular beacon spectral interference counterscreen, fluorescence 485/520;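 active means activation of at least 30% at 10 µM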;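 further: DNMT1 catalytic domain with a HinP1I cleavage step and a FAM/dabcyl DNA beacon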
# * marks the source's active call; other numbers are inactive results; . = not tested or not shown. Sampled rows, rich in hits. Any-hit rate of the full collection: about 1.7%.
SMILES,Scp1 inh,STEP block,LMPTP inh,SUMO1 PPI mod,Casp6 inh,DNMT1 inh,DNMT1 inh conf,Beacon interf
CC(=O)N(C1=C(N)C(=O)c2ccccc2C1=O)C(C)C,-3.7,-3.1,1.3,-23.5,12.1,-7.5,.,.
O=C(CC[C@H]1O[C@@H](n2cnc3c(NC(=O)c4ccccc4)ncnc32)[C@H](O)[C@@H]1O)NCc1nc2ccccc2[nH]1,.,1.9,-1.1,43.9*,-1.7,116.2*,2.6,3.6
CCOc1ccc(NC(=O)C2CCN(S(=O)(=O)CC)CC2)cc1,-3.7,0.1,0.4,-1.6,-3.6,60.0*,4.8,3.8
O=C(N/N=C/c1ccccc1[N+](=O)[O-])c1ccc2c(c1)OCCO2,-9.0,2.2,-0.3,-38.6,-4.2,-1.2,.,.
CCOc1cccc(=O)c2c(C)n(Cc3ccco3)c(C)c12,6.9,6.5,11.0,4.0,.,80.7*,4.4,3.6
CC(=O)Nc1ccc(NC(=O)C(C)OC(=O)CCC(=O)c2ccc(F)cc2)cc1 (stereo not given),-9.0,3.7,-0.8,-0.4,-0.8,3.9,.,.
O=c1cc(-c2ccc(O)cc2)oc2cc(O)cc(O)c12,-9.0,-2.1,1.5,-4.1,2.2,-5.1,.,.
O=C(COC(=O)Cn1cnc2ccccc2c1=O)Nc1cc(Cl)ccc1[N+](=O)[O-],-4.6,-2.6,0.3,-22.1,4.6,3.7,.,.
O=C(NCCNC(=O)c1cnccn1)c1ccc(Cl)cc1,3.6,-1.8,-1.8,-2.2,2.6,-0.6,.,.
CCOc1cc(/C=C2/C(=N)N3N=C(C)SC3=NC2=O)ccc1OS(=O)(=O)c1ccc(C)cc1,-9.0,-1.0,1.4,18.7,11.9,74.7*,8.7,0.7
Cc1cc2nc(-c3ccc(SCC(=O)Nc4ccc(S(=O)(=O)N5CCCC5)cc4)nc3)[nH]c2cc1C,-4.9,-2.6,5.4,-4.3,.,66.0*,-7.0,-12.6
O=Cc1ccc(O)c(O)c1,-6.2,-2.5,-2.7,5.0,11.6,-0.7,.,.
COC(=O)[C@@]12CCCCN1[C@H](c1ccc(SC3CCCCC3)c(OC)c1)[C@@H]1C(=O)N(C)C(=O)[C@@H]12,-11.3,2.8,1.8,3.8,-6.4,-7.2,.,.
CC1CCN(C(=O)CSc2nc3c(c(=O)n2C)SC(C)C3)CC1 (stereo not given),-4.8,0.6,-0.6,1.1,-1.2,66.7*,7.1,8.8
COc1ccc(-n2nc(C(=O)NCC(=O)Nc3cccc(Cl)c3)c3ccccc3c2=O)cc1OC,38.1,10.3,34.0,-65.5,.,59.8*,-2.7,-7.1
Clc1ccc(C2=Nn3c(nnc3-c3cccnc3)SC2)s1,3.2,3.8,-1.6,-8.7,.,8.7,.,.
Nc1ccc2c3c(cccc13)C(=O)N(c1ccccc1)C2=O,-10.7,-154.0,-7.3,-50.3,3.5,59.7*,145.6*,115.1*
CCOc1cc(/C=C2\C(=O)NN(c3ccccc3)C2=O)cc([N+](=O)[O-])c1O,12.8,2.8,4.8,-4.0,37.0*,67.7*,11.0,1.3
COc1ccc2c3c(n(C)c2c1)[C@H](CO)N(C(=O)c1ccccn1)CC31CN(C(=O)Cc2ccccc2)C1,.,.,.,.,2.8,.,.,.
COCCN1C(=O)c2ccccc2C(C(=O)NCCN(C)C)C1c1ccc(F)cc1 (stereo not given),4.6,-1.5,-1.1,-3.6,.,4.5,.,.

# Assay outcomes as filed in PubChem.
